Test results reported in paper PMC6262783 (International Journal for Parasitology: Drugs and Drug …, 2018).
“Also recorded” adds a separate entry of the source.

Columns and labels:
PRU T. gondii = assay: T. gondii growth inhibition in vitro screen, PRU-dTom strain; type: cell-based, Toxoplasma gondii; conditions: for activity against PRU T. gondii (in words): PRU strain; for IC50: Toxoplasma gondii, 120 h, read-out: PRU T. gondii IC50
Method in brief: (§1)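 HFF (~20,000/well) were grown to confluence, then infected with dTomato-expressing tachyzoites: RH 2000/well for 24 h, or PRU 8000/well for 48 h, at 37 °C. Medium was replaced and test compound in DMSO added at 0–100 µM in duplicate, with pyrimethamine as positive control. Fluorescence (ex 530/25, em 590/25) was read over 5 days; IC50 was the concentration halving RFU at day 5.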

RH T. gondii = assay: T. gondii growth inhibition in vitro screen, RH-dTom strain; type: cell-based, Toxoplasma gondii; conditions: for activity against RH T. gondii (in words): primary screen
Method in brief: as §1

[1] = test system: human foreskin fibroblasts (HFF); assay: Mammalian cell cytotoxicity screen; type: cell-based; conditions: Fibroblast, 24 h, read-out: HFF IC50
Method in brief: (§2)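 HFF and U-20S were kept in DMEM with 10% heat-inactivated bovine serum, 2 mM L-glutamine, penicillin/streptomycin, 10% Medium 199 and gentamicin, at 36.5 °C with 5% CO2. Confluent cells (~20,000/well plated) were treated with 0–100 µM test compound for 24 h in duplicate. Alamar Blue (0.5 mM resazurin, 4 h, 37 °C) was read at ex 530/25, em 590/25; untreated cells defined 100% viability.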

human albumin = human albumin (Homo sapiens, UniProt P02768); assay: Chromatography-based protein binding; type: in vitro ADME; conditions: estimated by chromatographic method, human albumin column
Chain of human albumin (P02768 25-609): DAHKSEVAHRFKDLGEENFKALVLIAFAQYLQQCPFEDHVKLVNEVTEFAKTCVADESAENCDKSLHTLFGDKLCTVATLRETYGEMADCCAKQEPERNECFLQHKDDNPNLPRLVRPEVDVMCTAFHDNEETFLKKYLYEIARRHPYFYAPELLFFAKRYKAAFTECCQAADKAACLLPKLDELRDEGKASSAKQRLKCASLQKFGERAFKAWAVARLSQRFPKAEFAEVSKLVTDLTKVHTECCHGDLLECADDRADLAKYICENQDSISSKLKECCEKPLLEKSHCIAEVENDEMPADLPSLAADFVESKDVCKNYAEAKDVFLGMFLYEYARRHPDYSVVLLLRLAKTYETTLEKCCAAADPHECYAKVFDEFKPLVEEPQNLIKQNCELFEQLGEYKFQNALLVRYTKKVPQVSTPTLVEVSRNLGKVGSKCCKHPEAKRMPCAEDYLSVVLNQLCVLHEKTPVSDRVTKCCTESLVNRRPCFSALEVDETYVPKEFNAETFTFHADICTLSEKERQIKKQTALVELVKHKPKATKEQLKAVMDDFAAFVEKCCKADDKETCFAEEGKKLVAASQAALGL
Method in brief: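 Plasma protein binding was estimated chromatographically on a human albumin column. Retention was correlated against a standard series of compounds with known cPPB values.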

[2] = test system: Salmonella typhimurium (TA100 strain); assay: Bacterial reverse mutation assay; type: cell-based; conditions: 0.75 μM (ca. 3x average T. gondii IC50)
[3] = test system: human embryonic kidney cells (HEK-293); assay: Mammalian cell cytotoxicity screen; type: cell-based; conditions: HEK293, 24 h, read-out: HEK293 IC50
Method in brief: (§3)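 HEK-293 and HC-04 were kept in DMEM with 10% heat-inactivated bovine serum, 2 mM L-glutamine, penicillin/streptomycin and gentamicin (no Medium 199), at 36.5 °C with 5% CO2. Cells (~20,000/well) were grown to confluence, then treated with 0–100 µM test compound for 24 h in duplicate. Alamar Blue (0.5 mM resazurin, 4 h, 37 °C) was read at ex 530/25, em 590/25; viability was relative to untreated cells (100%).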

[4] = test system: RH-dTom tachyzoites in pre-treated HFF cells; assay: Host cell; type: cell-based, Toxoplasma gondii
Method in brief: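 HFF were grown to confluence in 96-well plates and exposed to 10 µM test compound for 24 h at 37 °C, in triplicate. Cells were washed twice with D10 medium, then infected with RH-dTom tachyzoites. Parasite growth was followed by fluorescence for 5 days post-infection and expressed relative to control.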

[5] = Metabolic stability in mouse liver microsomes; type: in vitro ADME
Method in brief: (§4)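 Test compound (1 µM) was incubated with human or mouse liver microsomes (0.4 mg/mL protein) at 37 °C. Reactions were started with an NADPH-regenerating system and quenched at 2, 30 and 60 min. Remaining compound was quantified by LCMS to derive half-life, in vitro intrinsic clearance and predicted hepatic extraction ratio.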

[6] = test system: human osteosarcoma cells (U-20S); assay: Mammalian cell cytotoxicity screen; type: cell-based; conditions: U2OS, 24 h, read-out: U2OS IC50
Method in brief: as §2

[7] = test system: murine macrophages (NR-9456); assay: Mammalian cell cytotoxicity screen; type: cell-based; conditions: Mus musculus, Macrophage, 24 h, read-out: NR-9456 IC50
Method in brief: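 Murine macrophages NR-9456 were maintained with added 1 mM sodium pyruvate and plated at ~20,000/well to confluence. They were exposed to 0–100 µM test compound for 24 h in duplicate. Resazurin (0.5 mM) was added for 4 h at 37 °C with 5% CO2, and fluorescence was read at ex 530/25, em 590/25. Viability was normalised to no-compound wells (100%).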

[8] = Kinetic aqueous solubility by nephelometry; type: physicochemical; conditions: PBS pH 6.5, pH 6.5, aqueous buffer, kinetic from dmso stock
Method in brief: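 Kinetic solubility was determined by nephelometry after 30 min at room temperature. A solubility range was reported.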

[9] = Metabolic stability in human liver microsomes; type: in vitro ADME
Method in brief: as §4

[10] = test system: human liver cells (HC-04); assay: Mammalian cell cytotoxicity screen; type: cell-based; conditions: HC04, 24 h, read-out: HCO4 IC50
Method in brief: as §3

RH-dTom tachyzoites = assay: Extracellular parasite pre-treatment assay; type: cell-based; conditions: Toxoplasma gondii, read-out: parasite growth, % of control
Method in brief: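 RH-dTom tachyzoites were isolated from culture and resuspended in D10 medium at 10e6/mL. They were exposed to 10 µM test compound for 4 h, then centrifuged and washed twice. Confluent HFF in 96-well plates were infected with 2000 treated tachyzoites per well. Parasite growth was read by fluorescence at 5 days post-infection and expressed relative to control.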

ME49 strain T. gondii = assay: In vivo survivorship challenge in murine model; design: species or system Toxoplasma gondii
Method in brief: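 Female Swiss Webster mice, 2 months old, were infected intraperitoneally with 5000 ME49 tachyzoites. Dosing started simultaneously: test compound 5 mg/kg (n = 10), pyrimethamine 5 mg/kg (n = 20) or solvent (n = 24), IP once daily for 10 days. Vehicle was 5% DMSO, 47.5% propylene glycol, 47.5% Kollisolv. Mice were weighed daily; survival was followed over 40 d by Kaplan-Meier.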

T. gondii = conditions: ref Sanford et al., 2018; cited from earlier work

In the case of `CC(C)(C)C1=CC(=NNC(=O)c2cccnc2)C=C(C(C)(C)C)C1=O` [KGW65, N'-(3,5-di-tert-butyl-4-oxocyclohexa-2,5-dien-1-ylidene)nicotinohydrazide], the “activity against PRU T. gondii (in words)” value (PRU T. gondii) is reported as “completely inactive”.
For `CC1(C)CC(=NNC(=O)c2ccncc2)CC(C)(C)C1=O` [KGW73, N'-(3,3,5,5-tetramethyl-4-oxocyclohexylidene)isonicotinohydrazide], the “activity against RH T. gondii (in words)” value (RH T. gondii; RH strain) was “inactive” and the IC50 [1] was over 100 µM.
With `CC(C)(C)C1=CC(=NNC(=O)c2ccc([N+](=O)[O-])cc2)C=C(C(C)(C)C)C1=O` [KGW44, N'-(3,5-di-tert-butyl-4-oxocyclohexa-2,5-dien-1-ylidene)-4-nitrobenzohydrazide] the “cPPB (% Bound)” value (human albumin) was 84.3 % Bound, the “Ames Assay” value [2] was “neither compound was mutagenic; also recorded: Negative” and the IC50 (PRU T. gondii) was 0.99 µM. For the same compound, the IC50 [3] was over 100 µM, the IC50 [1] was over 100 µM and the “parasite growth, % of control” value ([4]; HFF pre-treated 10 μM 24 h, washed, then infected, 5 days post-infection) was “no significant change in growth”. It also gave a half-life at 1 μM [5] of 0.15 h, a microsomal CLint at 1 μM [5] of 99 µL/min/mg and an IC50 [6] of over 100 µM. For the same compound, the IC50 [7] was over 100 µM, the solubility kinetic at 30 min [8] was under 1.6 µg/mL and the “Predicted EH” value [9] was 0.45. It also gave a half-life at 1 μM [9] of 1.38 h, a microsomal CLint at 1 μM [9] of 21 µL/min/mg and an IC50 [10] of over 100 µM. The activity at 10 µM (RH-dTom tachyzoites) was 60.3%.
In the case of `CC(C)(C)C1=CC(=NNc2ccc([N+](=O)[O-])cc2[N+](=O)[O-])C=C(C(C)(C)C)C1=O` [KGW59, 2,6-di-tert-butyl-4-(2-(2,4-dinitrophenyl)hydrazineylidene)cyclohexa-2,5-dien-1-one], the “survivorship (in words)” value (ME49 strain T. gondii) is reported as “significantly increased survivorship”, the “Ames Assay” value [2] is reported as “neither compound was mutagenic; also recorded: Negative” and the IC50 (PRU T. gondii) is reported as 1.4 µM. For the same compound, the IC50 [3] was over 100 µM, the IC50 [1] was over 100 µM and the activity at 10 µM ([4]; Toxoplasma gondii, HFF, read-out: parasite growth, % of control) was 30.2%. The “Predicted EH” value [5] was 0.50, the half-life at 1 μM [5] was 0.617 h and the microsomal CLint at 1 μM [5] was 46 µL/min/mg. The IC50 [6] was over 100 µM, the IC50 [7] was over 100 µM and the solubility kinetic at 30 min [8] was under 1.6 µg/mL. The “Predicted EH” value [9] was 0.38, the half-life at 1 μM [9] was 1.85 h and the microsomal CLint at 1 μM [9] was 16 µL/min/mg. For the same compound, the IC50 [10] was over 100 µM.
In the case of `CCOc1ccc(C(=O)NN=C2C=C(C(C)(C)C)C(=O)C(C(C)(C)C)=C2)cc1` [KGW64, N'-(3,5-di-tert-butyl-4-oxocyclohexa-2,5-dien-1-ylidene)-4-ethoxybenzohydrazide], the “activity against PRU T. gondii (in words)” value (PRU T. gondii) is reported as “only weakly active”.
`Cc1ccc(C(=O)NN=C2C=C(C(C)(C)C)C(=O)C(C(C)(C)C)=C2)cc1` [KGW42, N'-(3,5-di-tert-butyl-4-oxocyclohexa-2,5-dien-1-ylidene)-4-methylbenzohydrazide] showed an IC50 [1] of over 100 µM.
In the case of `Cc1ccc(C(=O)ON=C2C=C(C(C)(C)C)C(=O)C(C(C)(C)C)=C2)cc1` [KGW72, 2,6-di-tert-butyl-4-(((4-methylbenzoyl)oxy)imino)cyclohexa-2,5-dien-1-one], the “reduction of potency relative to KG8” value (RH T. gondii; RH strain) is reported as 6 fold and the IC50 [1] is reported as over 100 µM.
Work on `CC(C)(C)C1=CC(=NNC(=O)c2ccc(C#N)cc2)C=C(C(C)(C)C)C1=O` [KGW54, 4-cyano-N'-(3,5-di-tert-butyl-4-oxocyclohexa-2,5-dien-1-ylidene)benzohydrazide] yielded an IC50 (PRU T. gondii) of 2.2 µM, an IC50 (RH T. gondii; read-out: RH T. gondii IC50, RH-dTom tachyzoites in HFF, fluorescence, day 5) of 1.2 µM and an IC50 [1] of over 100 µM.
With `CC(C)(C)C1=CC(=NNC(=O)c2c[nH]cn2)C=C(C(C)(C)C)C1=O` [KGW45, N'-(3,5-di-tert-butyl-4-oxocyclohexa-2,5-dien-1-ylidene)-1H-imidazole-4-carbohydrazide] the “activity against RH T. gondii (in words)” value (RH T. gondii; RH strain) was “significantly weakened” and the IC50 [1] was over 100 µM.
With `CC(C)(C)C1=CC(=NNC(=O)c2ccccc2)C=C(C(C)(C)C)C1=O` [KGW15, N'-(3,5-di-tert-butyl-4-oxocyclohexa-2,5-dien-1-ylidene)benzohydrazide] the IC50 [1] was over 100 µM.
With `CC(C)(C)C1=CC(=NNC(=O)C2CCCCC2)C=C(C(C)(C)C)C1=O` [KGW66, N'-(3,5-di-tert-butyl-4-oxocyclohexa-2,5-dien-1-ylidene)cyclohexanecarbohydrazide] the “activity against RH T. gondii (in words)” value (RH T. gondii; RH strain) was “abolished activity”.
For `CC(C)(C)C1=CC(=NNC(=O)c2ccc(O)cc2)C=C(C(C)(C)C)C1=O` [KGW43, N'-(3,5-di-tert-butyl-4-oxocyclohexa-2,5-dien-1-ylidene)-4-hydroxybenzohydrazide], the IC50 [1] was over 100 µM.
For `NNC(=O)c1ccncc1` [isoniazid], the “activity against T. gondii in vitro (in words)” value (T. gondii) is listed as “inactive”.
